# Shown are actives, neighbours in structure and some others; about 2.6% of the full set was active somewhere.
# OXTR potentiator – human OXTR potentiation | P30559 | CHO-OTR cells, Fluo-8 calcium fluorescence, potentiator mode; 0% = oxytocin EC15, 100% = EC100 | activation, % at 3 µM | 0.061% of 320,000 active | AID 2445;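 active means activation above that plate's cutoff, the mean activation of tested compounds plus 3 SD, cut at about 6.6% in these data, passing the limit was not always enough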
# Target sequence (P30559 whole entry, looked up): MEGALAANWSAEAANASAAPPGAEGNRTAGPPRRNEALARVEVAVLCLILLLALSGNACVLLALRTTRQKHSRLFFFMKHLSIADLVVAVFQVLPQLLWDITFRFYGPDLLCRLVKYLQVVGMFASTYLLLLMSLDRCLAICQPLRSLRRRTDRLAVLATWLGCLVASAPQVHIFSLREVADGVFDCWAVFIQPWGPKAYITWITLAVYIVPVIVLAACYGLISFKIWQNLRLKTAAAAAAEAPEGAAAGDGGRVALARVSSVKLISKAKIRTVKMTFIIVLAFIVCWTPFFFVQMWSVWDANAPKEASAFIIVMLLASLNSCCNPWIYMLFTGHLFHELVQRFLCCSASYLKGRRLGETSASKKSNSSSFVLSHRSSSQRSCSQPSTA
#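 Material: CHO-OTR cells, human receptor; compound dosing: single dose, 3.0 µM nominal final compound concentration; schedule: 6 min compound pre-incubation at room temperature, 100 s kinetic read; measured by: kinetic Fluo-8 calcium fluorescence; read-out basis: % activation vs EC15 and EC100 oxytocin; controls: EC15 oxytocin alone as 0%, 75 nM oxytocin as 100%; replicates: singlicate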
# OX1R antag-1 – antagonists of human orexin 1 receptor | O43613 | CHO/OX1R cells, Fluo-8 calcium fluorescence, orexin A | inhibition, % at 5 µM | 0.43% of 330,000 active | AID 434989;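 active means inhibition above its plate's threshold, mean inhibition of all tested compounds on the plate plus 3 SD, cut at about 37% in these data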
# OX1R antag-2 – OX1R (human) antagonism. O43613. OX1R-expressing cells, FRET antagonist read-out. inhibition, % at 6.6 µM. 1.8% of 330,000 active. AID 485270; in the data active means inhibition mostly above about 38%, no sharp cut-off; inactive means mostly below about 40%
# V1R ag counter – activates human V1a receptor in oxytocin agonist counter-screen; P37288; activation, % at 3 µM; 0.25% of 320,000 active; AID 2797; CHO-V1R cells, Fluo-8 calcium fluorescence, agonist mode; 0% DMSO, 100% 3 nM vasopressin;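 active means activation above the mean activation of all tested compounds plus 3 SD, per screening run, cut at about 20% in these data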;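 further: signal is peak over basal fluorescence ratio across a 100 second FLIPR read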
# CHO parental Ca – counter-screen for OX1R antagonists: effect in parental CHO cells; parental CHO-K1, ATP-induced calcium, Fluo-8 fluorescence; inhibition, % at 5.6 µM; 0.63% of 330,000 active;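 active means inhibition above that plate's mean sample inhibition plus 3 SD, cut at about 26% in these data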
#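 Measured by: calcium-sensitive Fluo-8 fluorescence / Test system: CHO parental line / Controls: ATP-challenged DMSO wells low, unchallenged DMSO wells high / Measure: % inhibition / Compound: single nominal dose of 5.6 µM per compound / Replicates: single well per compound, no replicates / Reagent: ATP as calcium-mobilizing challenge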
# OXTR ag – agonists of human oxytocin receptor; P30559; CHO-OTR cells, Fluo-8 calcium fluorescence; normalized: DMSO 0%, oxytocin 100%; activation, % at 3 µM; 0.32% of 320,000 active;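 active means activation above the mean of all tested compounds plus 3 SD, cutoff set per screening run, cut at about 20% in these data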;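 further: peak over basal fluorescence ratio from a 100 s FLIPR kinetic read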
# A number is an active result; - = inactive; . = no result shown.
SMILES,OXTR potentiator,OX1R antag-1,OX1R antag-2,V1R ag counter,CHO parental Ca,OXTR ag
c1ccc(CCNc2nc(-c3ccncc3)nc3ccccc23)cc1,-,-,-,-,-,-
O=C1c2cccc3cccc(c23)C(=O)N1c1cccnc1,-,-,48,-,-,-
O=[N+]([O-])c1c(NCCCO)cc(Sc2nc3ccccc3s2)c2nonc12,-,54.2,45.2,-,50.6,-
CCN(CC)S(=O)(=O)c1ccc(N2CCN(c3ccccc3OC)CC2)c(N)c1,-,-,-,-,61,-
CCc1cc2ccc(C)c(C)c2nc1SCC(=O)NNC(=O)c1ccco1,-,-,-,-,-,-
O=C(CSc1n[nH]c(=O)[nH]c1=O)c1cccc([N+](=O)[O-])c1,-,-,48,-,-,-
CCCCOc1ncnc2c1[nH]c1ccccc12,-,-,73,-,-,-
COc1cccc(NC(=O)CSc2nc(N)cc(N)n2)c1,-,-,-,-,-,-
O=C1OCC(c2ccccc2)=C1c1ccccc1,-,-,-,-,-,-
CCc1ccc2[nH]c(=O)c(CN(Cc3ccccc3OC)Cc3nnnn3Cc3ccco3)cc2c1,-,-,-,-,-,-
O=C1N=C(N2CCCCC2)S/C1=C\c1ccncc1,-,-,45,-,-,-
O=C(N/N=C/c1ccco1)c1cc([N+](=O)[O-])cc([N+](=O)[O-])c1,-,-,63.6,-,-,-
CCCC(=O)Nc1nc(C(=O)OCC)cs1,-,-,-,-,-,-
Cc1ccc(-c2noc(CN(C(=O)CCN3C(=O)c4ccccc4C3=O)C(C)C)n2)cc1,-,-,-,-,-,-
COc1ccc2nc(NC(=O)c3ccc4ncsc4c3)sc2c1,-,-,57,-,-,-
O=C(Cc1ccc(F)cc1)Nc1nc(-c2ccc(F)cc2)cs1,-,-,-,-,-,-
COc1cc(NC(=O)COc2ccc(-n3ccnc3)cc2)cc(OC)c1,-,-,-,-,-,-
COc1ccccc1CN(Cc1cc2cc(C)ccc2[nH]c1=O)Cc1nnnn1Cc1ccco1,-,-,72,-,-,-
COc1cccc(Cn2cc(C)cc(NC(=O)NCc3ccccc3)c2=O)c1,-,-,-,-,-,-
Cc1ccc(NC(=O)CSc2cccc[n+]2[O-])c([N+](=O)[O-])c1,-,-,69,-,-,-
Cc1cc(C(=O)N/N=C/c2ccc([N+](=O)[O-])s2)n[nH]1,-,-,53,-,-,-
N#Cc1ccccc1Sc1ccccc1C(=O)Nc1ccc2ccccc2c1,-,-,58,-,-,-
COCC(C)n1c(SCc2nc(N)nc(Nc3ccccc3C)n2)nc2ccccc2c1=O (stereo not given),-,-,-,-,-,-
CC1CCCC(C)N1C(=O)COC(=O)c1ccc([N+](=O)[O-])o1 (stereo not given),-,-,39,-,-,-
O=C(CN1C(=O)/C(=C/c2ccccc2)Sc2ccccc21)NCCCN1CCOCC1,-,-,-,-,-,-
SMILES,OXTR potentiator,OX1R antag-1,OX1R antag-2,V1R ag counter,CHO parental Ca,OXTR ag
COc1c([N+](=O)[O-])cc(C(=O)NNC(=O)c2ccc(C)cc2)cc1[N+](=O)[O-],-,-,46,-,-,-
Cc1cc(N2CCCC2)nc2ccccc12,-,-,-,-,-,-
O=C(CCCN1C(=O)/C(=C/c2ccc3c(c2)OCO3)SC1=S)Nc1cccc(C(=O)O)c1,-,-,54,-,-,-
CCOc1cc(N2CCOCC2)c(OCC)cc1NS(=O)(=O)c1cc(NC(C)=O)ccc1OC,-,-,-,-,-,-
C=C1N(C)c2cc([N+](=O)[O-])c(N)cc2C1(C)C,-,-,56,-,-,-
CCCCn1c(N)c(N(Cc2ccccc2OC)C(=O)c2ccc([N+](=O)[O-])s2)c(=O)[nH]c1=O,-,-,50,-,-,-
N#C/C(=N\Nc1ccc(Cl)cc1)C(=O)c1ccccc1,-,-,60,-,-,-
Cc1cccc(C(=O)NC(=S)NNC(=O)c2cccs2)c1,-,-,-,25.8,-,35.8
CC(Sc1nc(-c2ccccc2)cc(C(F)(F)F)n1)C(=O)N1CCCC1 (stereo not given),-,-,-,-,-,-
CCOP(=O)(OCC)C(C)(C)NC(=O)c1cc([N+](=O)[O-])cc([N+](=O)[O-])c1,-,-,59,-,-,-
CCOC(=O)/C(=C/C=C1\Sc2cc(OCC)c(OCC)cc2N1CC)C(C)=O,-,108,-,289,85,248
CCCOC(=O)c1ccc(NC(=O)c2cc(Cl)ccc2OC)cc1,-,-,66.5,-,-,-
Cc1cc(F)ccc1S(=O)(=O)N1CCCOC1CNC(=O)C(=O)NCCc1ccccc1 (stereo not given),-,-,-,-,-,-
CCCSc1nsc(NC(=O)Nc2ccc(F)cc2F)n1,-,-,-,-,-,-
COc1ccccc1NC(=O)CSc1nc2c(oc3ccccc32)c(=O)n1C,-,-,-,-,-,-
NC(=O)C1CCN(c2nc3ccccc3nc2NS(=O)(=O)c2ccc(Br)cc2)CC1,-,-,-,-,-,-
O=C(Nc1ccc2nn(-c3ccccc3)nc2c1)c1cccnc1,-,-,-,-,-,-
O=C(COC(=O)c1ccc(F)c([N+](=O)[O-])c1)NC(=O)NCc1ccccc1,-,-,33,-,-,-
O=C1c2cccc3c(Cl)ccc(c23)C(=O)N1O,-,53.2,52.3,-,-,-
CCN(c1ccccc1)S(=O)(=O)c1cc(NC(=O)CN2CCN(C)CC2)ccc1Cl,-,-,-,-,-,-
O=C(CSC1=NS(=O)(=O)c2cc(Cl)ccc2N1)Nc1cccc(F)c1,-,-,-,-,-,-
Cc1ccccc1N(CC(=O)N/N=C/c1ccc(N(C)C)cc1)C(=O)c1ccccc1,-,-,63,-,-,-
C=C1C(=O)C=C2CN(C(=O)c3ccccc3)[C@@](Cc3ccc(F)cc3)(C(=O)OC)[C@@H]12,-,75,-,81,-,69
COc1cc(/C=N/Nc2nc3ccccc3[nH]2)ccc1O,-,-,-,-,-,-
O=C(NCC1CC1)c1cc(-c2ccccc2)nn1CC1CC(c2cccnc2)=NO1 (stereo not given),-,-,-,-,-,-
Cc1ccc2nc3c(cc(C(=O)NCCN4CCOCC4)c(=N)n3CCCN3CCOCC3)c(=O)n2c1,-,-,71.2,-,-,-

# Screening data as filed in PubChem.
